Source: PubChem
Beta apoptosis: blocks beta cell apoptosis; INS-1E cytokine-induced death, ATP luminescence, 48 h; percent of positive-control rescue, neutral wells zero; protection from apoptosis, % (no concentration beside the values); 300,000 compounds, 0.8% hits;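 active = Every replicate reaches about 75%, or at least half do and their mean reaches it too, limit read from the data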;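 note: higher means more ATP so stronger rescue from cytokine killing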
MC4R barr agon: human MC4R agonism via beta-arrestin; 360,000 compounds, 0.98% hits; U2OS MC4R beta-arrestin complementation, luminescence; percent of melanotan II response, DMSO zero; activation, % at 8.9 µM; P32245;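 active = activation above a per-plate cutoff, the mean activation of sample wells on that plate plus 3 SD, cut at about 8% in these data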
TMEM16A act: activators or potentiators of mouse TMEM16A chloride channel; Q8BHY3; AID 623877; HEK293 TMEM16A/YFP-H148Q/I152L, iodide quench fluorescence; stronger effect = lower value; 340,000 compounds, 0.3% hits; B-score at 10 µM;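 active = fluorescence-ratio B-score plate-corrected deviation score at least 3 library SD below zero, with starting fluorescence score within 5 deviations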;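 note: channel opened by trigger with iodide after compound preincubation; score built on the fluorescence ratio of max minus min over baseline; more negative score means more quench and so TMEM16A activation or potentiation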
Target sequence (Q8BHY3 whole entry, looked up): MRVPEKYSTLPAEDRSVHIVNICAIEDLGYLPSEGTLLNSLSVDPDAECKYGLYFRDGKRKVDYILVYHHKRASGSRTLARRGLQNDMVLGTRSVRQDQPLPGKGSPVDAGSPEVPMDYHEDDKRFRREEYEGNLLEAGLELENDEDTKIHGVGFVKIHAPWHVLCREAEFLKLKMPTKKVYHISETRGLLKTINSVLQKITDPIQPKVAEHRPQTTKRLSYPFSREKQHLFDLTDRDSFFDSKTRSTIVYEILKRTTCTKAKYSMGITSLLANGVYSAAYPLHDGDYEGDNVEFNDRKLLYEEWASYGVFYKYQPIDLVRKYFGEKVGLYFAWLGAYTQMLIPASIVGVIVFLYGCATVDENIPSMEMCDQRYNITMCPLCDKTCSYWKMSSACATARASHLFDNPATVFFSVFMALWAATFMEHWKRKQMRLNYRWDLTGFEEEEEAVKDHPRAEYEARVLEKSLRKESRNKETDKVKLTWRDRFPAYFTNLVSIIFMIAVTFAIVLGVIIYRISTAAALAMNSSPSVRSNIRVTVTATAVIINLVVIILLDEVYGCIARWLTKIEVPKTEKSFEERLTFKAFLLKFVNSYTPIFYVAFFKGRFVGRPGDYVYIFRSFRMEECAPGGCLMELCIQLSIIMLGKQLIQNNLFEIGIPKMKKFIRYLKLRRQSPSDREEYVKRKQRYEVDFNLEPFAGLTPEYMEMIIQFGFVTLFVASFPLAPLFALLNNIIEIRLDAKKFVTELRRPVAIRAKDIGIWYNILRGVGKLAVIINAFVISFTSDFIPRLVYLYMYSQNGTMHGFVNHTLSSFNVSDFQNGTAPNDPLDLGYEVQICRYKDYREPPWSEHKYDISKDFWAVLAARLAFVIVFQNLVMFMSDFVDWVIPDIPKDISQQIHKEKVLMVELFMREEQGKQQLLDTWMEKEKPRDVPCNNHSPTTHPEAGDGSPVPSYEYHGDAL
CSC inhib: blocks cancer stem cells | cancer stem cell-like cells viability, luminescence | inhibition, % at 7.5 µM | 300,000 compounds, 1.1% hits | AID 2717; in the data active = inhibition above about 75%; tested in HMLE shEcad cells
MC4R antagonist: blocks human MC4R cAMP signaling. P32245. inhibition, % at 6.5 µM. AID 540295. MC4R-expressing cells, MTII-stimulated cAMP, LANCE TR-FRET. 360,000 compounds, 0.48% hits;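 active = inhibition above its plate's cutoff, the mean of tested wells on that plate plus 3 SD, cut at about 29% in these data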
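Assay system: human MC4R-expressing U2OS cells; reagent: Melanotan II stimulation of cells; dosing: 6.5 µM single dose; timing: compound 30 min, challenge 1 h, detection 1 h; signal: TR-FRET cAMP assay; replicates: one well per compound, no replicates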
ANO1 block: blocks the mouse calcium-activated chloride channel TMEM16A; Q8BHY3; AID 588511; 310,000 compounds, 1.2% hits; HEK293 TMEM16A/YFP iodide influx fluorescence, ionomycin; normalized B-score (activity score, 25-100; higher = stronger inhibition) at 10 µM;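 active = ratio plate-corrected score three or more library SD toward inhibition, starting fluorescence score within five deviations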;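 note: score derived from kinetic fluorescence span divided by baseline fluorescence per well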
MC4R barr conf: human MC4R beta-arrestin agonism confirmation. shares compounds with MC4R barr agon. U2OS MC4R beta-arrestin recruitment, luminescence; scaled DMSO 0%, Melanotan II 100%. activation, % at 8.9 µM. 2,400 compounds, 31% hits;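 active = mean activation across replicates above the hit cutoff set in the earlier primary screen, cut at about 8% in these data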
MOR-DOR barr ag: OPRM1-OPRD1 heterodimer agonism counter-screen | shares compounds with MC4R barr agon | U2OS PathHunter beta-arrestin, beta-gal luminescence; percent of deltorphin B response, DMSO zero | activation, % at 9.2 µM | 2,400 compounds, 5.8% hits | AID 602194;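 active = mean activation across replicates exceeds the hit threshold derived in the earlier primary screen, cut at about 18% in these data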
Each line names hits and unclear results; the compound was inactive in the other large screens (follow-up assays come after a bar, where shown). This is a sample that favours compounds with a hit; in the whole collection about 3.8% have one here.

CC(C)CN1CCN(Cc2ccc(C#CC(C)(C)O)cc2)CC1CCO (centres undefined)	none
O=S(=O)([N-]c1nc2ccccc2nc1-[n+]1ccc(CCCc2ccccc2)cc1)c1cccs1	none
COc1cc2c(cc1NC(=O)Nc1cccc(C)c1)oc1ccccc12	MC4R barr agon 11 | MC4R barr conf inactive | MOR-DOR barr ag inactive
Cc1ccc(C)c(OCCC(=O)OCC(=O)NC(=O)NC2CCCC2)c1	MC4R barr agon 14 | MC4R barr conf inactive | MOR-DOR barr ag inactive
NNc1ccc(S(=O)(=O)N2CCCCC2)cn1	MC4R barr agon 12 | MC4R barr conf inactive | MOR-DOR barr ag inactive
COc1cc(CNCCc2ccccc2)cc(Cl)c1OCc1ccccc1	MC4R barr agon 14, CSC inhib inconclusive | MC4R barr conf 10 | MOR-DOR barr ag inactive
Cc1ccc(SCC(=O)NNC(=O)CNC(=O)c2ccccc2F)cc1	none (no result: ANO1 block)
O=C(CSc1ncnc2c1oc1ccccc12)Nc1cccc(Cl)c1	MC4R barr agon 13 (no result: Beta apoptosis) | MC4R barr conf inactive | MOR-DOR barr ag inactive
O=C(CC1(CC(=O)N2CCOCC2)CCCC1)Nc1ccc(F)cc1	none (no result: ANO1 block)
Clc1ccc2nc3c4ccccc4cnn3c2c1	none
O=C(Cc1c(O)c2ccccc2oc1=O)c1ccc(F)cc1	MC4R barr agon 11 (no result: ANO1 block) | MC4R barr conf inactive | MOR-DOR barr ag inactive
COc1cc(CNCc2ccccc2)cc(Cl)c1OC	none
COc1ccc(NC(=O)Nc2nnc(-c3cccs3)s2)cc1	MC4R barr agon 13 | MC4R barr conf inactive | MOR-DOR barr ag inactive
CCOc1ccc(C(=O)Nc2cc(C)on2)cc1	none
CC(C)(C)c1ccc(C(=O)Nc2ccc(NC(=O)c3ccco3)cc2)cc1	MC4R barr agon 25 (no result: Beta apoptosis, CSC inhib) | MC4R barr conf inactive | MOR-DOR barr ag inactive
CC(=O)Nc1cc(-c2ccc(F)cc2)cn2c(-c3ccc(F)cc3)cnc12	MC4R barr agon 25 (no result: Beta apoptosis, TMEM16A act, CSC inhib, ANO1 block) | MC4R barr conf 15 | MOR-DOR barr ag inactive
Cc1ccc(NC(=O)Cn2nc(-c3ccccc3)nc2-c2ccccc2)c(C)c1	MC4R barr agon 17 | MC4R barr conf inactive | MOR-DOR barr ag inactive
O=C(NC(Cc1ccc(O)cc1)C(=O)O)c1ccco1 (centres undefined)	none
O=C(C[C@H]1C(=O)N(c2ccccc2)C[C@@H]1Cc1ccccc1)Nc1ccc(Br)cc1	MC4R barr agon 14 (no result: Beta apoptosis, TMEM16A act, CSC inhib, ANO1 block) | MC4R barr conf inactive | MOR-DOR barr ag inactive
COc1cc(NC(=O)c2ccc(F)cc2)ccc1NC(=O)c1cc2ccccc2o1	none (no result: Beta apoptosis)
C=CCn1c(C)cc(C(=O)COC(=O)c2cncc(Br)c2)c1C	none (no result: CSC inhib, ANO1 block)
c1ccc(COc2ncnc3c2ncn3CCCN2CCN(Cc3cccc4ccccc34)CC2)cc1	MC4R barr agon 20 (no result: Beta apoptosis, TMEM16A act, CSC inhib, ANO1 block) | MC4R barr conf 10 | MOR-DOR barr ag inactive
CCCCCCCCCCOC(=O)Cn1c(COc2ccccc2OC)[n+](C)c2ccccc21	Beta apoptosis 107, MC4R barr agon 19, TMEM16A act -5.8, CSC inhib 93, ANO1 block 100 | MC4R barr conf 16 | MOR-DOR barr ag 29
CCOC(=O)N/N=C\c1ccc(OC/C=C/c2ccccc2)cc1	MC4R barr agon 11 | MC4R barr conf inactive | MOR-DOR barr ag inactive
COc1cc(OC)cc(C(=O)OCC(=O)Nc2ccc(N3CCCCC3)cc2)c1	MC4R barr agon 13 | MC4R barr conf inactive | MOR-DOR barr ag inactive
CC(=O)OC[C@@H]1CN(Cc2ccccc2)C[C@H](n2cnc3c(NCC(C)C)ncnc32)O1	none (no result: Beta apoptosis, TMEM16A act, CSC inhib, ANO1 block)
Cc1cccc(NC(=O)COc2cccc3c2CCN(C)C3=O)c1C	none
CCOc1ccc(C(=O)OCC(=O)Nc2ccc(SC(F)F)cc2)cc1OCC	MC4R barr agon 19 | MC4R barr conf inactive | MOR-DOR barr ag inactive
Cc1occc1C(=O)Nc1nccs1	none
